# Reference: article PMC3351724 (Journal of Medicinal Chemistry, 2012)
# Tests used:
# [1] = In vivo pharmacokinetic parameters; conditions: parent 8b in rat after oral administration of the 8b salt, 20 mg/kg
# In short: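 Rats dosed orally at 20 mg/kg with the test form; parent compound measured in plasma. Parameters derived: Cmax, Tmax, half-life, volume of distribution, AUC0-t and calculated total clearance (ClT).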
# [2] = Human liver microsomal incubations; type: in vitro ADME
# In short: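 Test compound at 1 µM incubated with human liver microsomes (1 mg/mL) plus NADPH; samples taken at 0, 10, 30 and 60 min; parent compound remaining measured.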
# [3] = test system: 3D7 strain of P. falciparum; assay: In vitro antimalarial activity versus 3D7 Plasmodium falciparum; type: cell-based; conditions: 3D7, read-out: IC50 (nM) 3D7 ± SD, 3D7 strain of P. falciparum
ClT [1],"parent compound present after 60 min incubation ([2]; 1 μM, human liver microsomes 1 mg/mL, NADPH, 60 min)","CLint scaled at 1 µM ([2]; human, liver microsomes)",SMILES,IC50 [3]
0.2763 L/h/kg,Greater than 60%,0.107 L/h/kg,Cc1c(-c2ccc(-c3ccc(OC(F)(F)F)cc3)nc2)[nH]c2ccccc2c1=O [8b],–
–,–,–,CCOC(=O)c1c(-c2ccc(-c3ccc(OC(F)(F)F)cc3)nc2)[nH]c2ccccc2c1=O [compound 21],103 nM
–,–,–,O=c1c(CO)c(-c2ccc(-c3ccc(OC(F)(F)F)cc3)nc2)[nH]c2ccccc12 [compound 22],987 nM
